In data set [1] the target is Cytochrome P450 3A4 (Homo sapiens, UniProt P08684). The experiment in a line: Inhibition of CYP3A4 in human liver microsomes using midazolam as a substrate preincubated for 10 mins followed by NADPH addition and measured after 20 mins by LC/MS/MS analysis. (In general: Liver microsomes are vesicles of endoplasmic reticulum, rich in cytochrome P450 enzymes.)
The target in data set [2] is T1, Cytochrome P450 2C8 (Homo sapiens, UniProt P10632).
T1 sequence (P10632 whole entry): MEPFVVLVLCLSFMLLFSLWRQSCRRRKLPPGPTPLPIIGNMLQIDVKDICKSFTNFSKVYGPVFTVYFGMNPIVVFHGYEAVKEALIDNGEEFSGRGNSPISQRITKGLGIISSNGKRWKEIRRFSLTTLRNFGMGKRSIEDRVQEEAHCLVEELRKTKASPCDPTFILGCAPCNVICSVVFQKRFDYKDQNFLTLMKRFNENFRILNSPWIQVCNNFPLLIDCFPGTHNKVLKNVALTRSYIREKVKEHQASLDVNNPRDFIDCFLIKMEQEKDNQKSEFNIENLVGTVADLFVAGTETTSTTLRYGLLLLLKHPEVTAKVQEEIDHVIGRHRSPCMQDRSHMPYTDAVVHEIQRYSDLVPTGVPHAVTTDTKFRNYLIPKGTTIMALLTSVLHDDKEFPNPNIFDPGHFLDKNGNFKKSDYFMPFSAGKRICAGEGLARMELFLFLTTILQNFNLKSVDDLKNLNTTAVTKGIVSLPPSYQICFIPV
The experiment in a line: Inhibition of CYP2C8 in human liver microsomes using amodiaquine as a substrate preincubated for 10 mins followed by NADPH addition and measured after 10 mins by LC/MS/MS analysis.

Data set [3] in a line: in vivo. The following applies: C57BL/6, mouse, po, 10 mg/kg.
Data set [4] is described as follows: Stability in Sprague-Dawley rat hepatocytes assessed as clearance per […] at 1 uM after 20 mins by LC-MS/MS analysis. The class given is ADME, cell-based, Hepatocyte.
Data set [5] is described as follows: Clearance in fasted C57BL/6 mouse at 3 mg/kg, iv by LC-MS/MS analysis. The class given is ADME, organism-based. The following applies: in vivo.
Data set [6] addresses T2, Atrial natriuretic peptide receptor 3 (Rattus norvegicus) (UniProt P41740).
T2 sequence (whole entry): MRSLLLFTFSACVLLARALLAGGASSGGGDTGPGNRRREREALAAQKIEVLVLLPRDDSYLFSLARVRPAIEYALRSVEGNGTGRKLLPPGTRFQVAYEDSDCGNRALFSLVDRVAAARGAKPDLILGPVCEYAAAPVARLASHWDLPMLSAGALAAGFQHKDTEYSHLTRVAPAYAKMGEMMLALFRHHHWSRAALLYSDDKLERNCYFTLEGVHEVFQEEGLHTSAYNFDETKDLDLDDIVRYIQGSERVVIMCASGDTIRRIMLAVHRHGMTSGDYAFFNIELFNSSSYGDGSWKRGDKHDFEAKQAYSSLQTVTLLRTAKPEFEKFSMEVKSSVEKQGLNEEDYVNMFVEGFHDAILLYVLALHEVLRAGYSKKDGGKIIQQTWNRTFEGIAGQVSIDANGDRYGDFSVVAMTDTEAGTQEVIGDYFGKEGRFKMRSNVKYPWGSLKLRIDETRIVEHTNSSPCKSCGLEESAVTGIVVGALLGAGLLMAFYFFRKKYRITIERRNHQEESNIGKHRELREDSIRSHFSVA
The experiment in a line: Agonist activity at NPRC in rat aorta assessed as inhibition of cANF4-23 induced vasorelaxation in presence of M372049 by Organ bath assay. It is filed as tissue-based. Particulars: filed as agonist.

Data set [7] in a line: AUC (0 to infinity) in fasted C57BL/6 mouse at 3 mg/kg, iv by LC-MS/MS analysis. Also noted: time infinity, dose 3 mg/kg, route iv. It is filed as ADME, organism-based. The following applies: in vivo.
Data set [8] deals with Cytochrome P450 2C19 (Homo sapiens, UniProt P33261). Put plainly: Inhibition of CYP2C19 in human liver microsomes using S-mephenytoin as substrate preincubated for 10 mins followed by NADPH addition and measured after 20 mins by LC/MS/MS analysis.
Sequence of Cytochrome P450 2C19 (P33261 whole entry): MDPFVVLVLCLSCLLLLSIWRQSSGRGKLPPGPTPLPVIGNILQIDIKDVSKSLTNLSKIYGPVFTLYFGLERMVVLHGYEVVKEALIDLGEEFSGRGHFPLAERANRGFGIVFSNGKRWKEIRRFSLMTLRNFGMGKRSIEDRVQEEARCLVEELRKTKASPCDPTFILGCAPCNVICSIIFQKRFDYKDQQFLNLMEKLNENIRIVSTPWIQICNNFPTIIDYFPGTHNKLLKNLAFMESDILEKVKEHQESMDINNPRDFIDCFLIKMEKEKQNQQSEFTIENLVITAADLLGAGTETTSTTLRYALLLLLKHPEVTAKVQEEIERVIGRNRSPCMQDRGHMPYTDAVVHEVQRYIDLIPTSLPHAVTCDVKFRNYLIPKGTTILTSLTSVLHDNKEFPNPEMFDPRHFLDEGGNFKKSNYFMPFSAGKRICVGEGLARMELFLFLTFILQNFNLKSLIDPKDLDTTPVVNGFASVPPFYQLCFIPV
The nature of data set [9]: AUC (0 to infinity) in fasted C57BL/6 mouse at 10 mg/kg, po by LC-MS/MS analysis. The class given is ADME, organism-based. Details: time infinity, dose 10 mg/kg, route po. The following applies: in vivo.
The target in data set [10] is T3, Atrial natriuretic peptide receptor 3 (Homo sapiens) (UniProt P17342).
T3 sequence (whole entry): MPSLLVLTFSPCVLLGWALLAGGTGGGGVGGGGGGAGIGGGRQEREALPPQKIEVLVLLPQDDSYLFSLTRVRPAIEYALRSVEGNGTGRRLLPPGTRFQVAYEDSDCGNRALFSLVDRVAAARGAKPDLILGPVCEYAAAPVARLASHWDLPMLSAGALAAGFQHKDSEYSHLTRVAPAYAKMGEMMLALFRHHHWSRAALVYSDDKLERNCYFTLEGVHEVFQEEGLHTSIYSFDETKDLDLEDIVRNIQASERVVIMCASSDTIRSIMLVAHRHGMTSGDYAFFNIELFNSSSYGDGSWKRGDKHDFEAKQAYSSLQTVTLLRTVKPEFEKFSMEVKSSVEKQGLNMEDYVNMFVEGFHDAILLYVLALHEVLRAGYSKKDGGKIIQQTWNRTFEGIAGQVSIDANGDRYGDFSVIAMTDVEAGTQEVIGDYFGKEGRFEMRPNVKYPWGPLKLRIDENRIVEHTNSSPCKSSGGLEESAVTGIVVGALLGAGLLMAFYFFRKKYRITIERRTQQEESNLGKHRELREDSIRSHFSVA
Put plainly: Displacement of Flu-P19 probe from human NPR-C (27 to 541 residues) at 300 uM by fluorescence polarization analysis relative to control. The procedure, abridged: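 Competition fluorescence polarization with NPR-C protein 20 nM and Flu-P19 probe 150 pM (final) in PBS-P with 1% DMSO final; samples were prepared on ice. Primary screen at 300 μM ligand. Read at 485 nm excitation / 520 nm emission. Signal normalized to buffer+probe and protein+probe controls; background blanked with buffer-only PBS-P/1% DMSO.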
Background: Fluorescence polarisation rises when a labelled molecule tumbles more slowly, as on binding a larger partner.

Data set [11] in a line: Protein binding in human plasma by equilibrium dialysis assay.
Data set [12] is described as follows: Solubility of compound in PBS at 10 mM after 3 hrs by UV analysis. The following applies: buffer, 10000 µM.
For data set [13], the target named is T2, Atrial natriuretic peptide receptor 3 (Rattus norvegicus). Put plainly: Agonist activity at NPRC in rat aorta assessed as inhibition of cANF4-23 induced vasorelaxation in presence of osteocrin by Organ bath assay. The class given is tissue-based. The following applies: filed as agonist.
Data set [14] concerns the target T4, Atrial natriuretic peptide receptor 3 (Homo sapiens, UniProt P17342).
T4 sequence (P17342 whole entry): T3 sequence (whole entry)
Put plainly: Binding affinity to CM5 sensor chip immobilized human NPR-C (27 to 541 residues) assessed as dissociation constant by surface plasmon resonance analysis. (In general: In SPR one partner is held on a chip, and binding of the other changes the refractive index at the surface.)

A short description of data set [15]: Mean residence time (0 to infinity) in fasted C57BL/6 mouse at 3 mg/kg, iv by LC-MS/MS analysis. Particulars: in vivo.
The nature of data set [16]: Volume of distribution at steady state in fasted C57BL/6 mouse at 3 mg/kg, iv by LC-MS/MS analysis. It is filed as ADME, organism-based. Particulars: in vivo, read-out: Vdss.
Data set [17] has as its target T3, Atrial natriuretic peptide receptor 3 (Homo sapiens). Put plainly: Agonist activity at NPRC in human Hela cells assessed as decrease in forskolin-induced cAMP level at 100 uM relative to control. The class given is cell-based. Details: scale not given: the % may be the effect or the level left.

SMILES strings stand for the structures. ≈ marks a conversion by molar mass, not a printed value. Calls of active or inactive are those of the source. The calls are words filed in the database; no cut-off is given here. Where only a bound is given, the exact number is not on record here.

Broadly, the IC50 is the concentration that inhibits the measured activity by half. The term Tmax denotes the time from dosing to the highest level. What is called clearance is the volume of plasma or blood freed of the substance per unit of time. One may read the AUC(0-inf) as total exposure, with the tail of the curve extrapolated. One may read the solubility as how much of the substance goes into solution per volume. The term Kd denotes the equilibrium constant for the complex coming apart. A word on the MRT inf: it is a mean duration of stay, worked out from the concentration-time curve.

Sequence of Cytochrome P450 3A4 (P08684 whole entry): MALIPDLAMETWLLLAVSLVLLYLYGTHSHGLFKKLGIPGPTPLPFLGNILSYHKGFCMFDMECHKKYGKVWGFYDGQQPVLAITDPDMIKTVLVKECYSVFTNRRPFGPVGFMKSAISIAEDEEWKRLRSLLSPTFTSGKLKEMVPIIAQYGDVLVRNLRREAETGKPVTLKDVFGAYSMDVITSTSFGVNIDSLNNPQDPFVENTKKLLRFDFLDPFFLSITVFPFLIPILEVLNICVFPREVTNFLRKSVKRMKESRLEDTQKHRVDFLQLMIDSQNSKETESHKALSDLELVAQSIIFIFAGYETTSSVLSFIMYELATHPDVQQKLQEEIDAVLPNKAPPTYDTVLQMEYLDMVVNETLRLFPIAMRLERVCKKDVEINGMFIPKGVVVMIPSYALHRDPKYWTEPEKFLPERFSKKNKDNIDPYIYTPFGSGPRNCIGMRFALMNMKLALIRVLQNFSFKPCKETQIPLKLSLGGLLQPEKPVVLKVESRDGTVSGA

`CC(=O)Nc1ccc(Nc2ncnc(NCCC(=O)OC(C)(C)C)n2)cc1`: the half-maximal inhibitory concentration (IC50) in [1], in data set [2] and in [8] was more than 50 µM throughout. Besides, the time to peak (Tmax) in data set [3] came out at 15 min. For the same compound, in data set [4], the CLH stood at 11.8 µL/min. This compound also had a clearance in data set [5] of 6.72 L/h/kg. The result in [6] and in data set [13] was Active. The AUC(0-inf) in [7] is 0.448 µg·h/mL; in data set [9], 0.653 µg·h/mL. The Activity in data set [10] is less than 17%; in [17], 37.7%. This compound came in with a PPB in data set [11] of 71%. Besides, the solubility in data set [12] was found to be 71.17 mg/mL (≈ 191 mM). In addition, the Kd in data set [14] is 146 µM. Further, the MRT inf in data set [15] came to 15.7 min. Further, the Vd in [16] was 1.75 L/kg.

These data come from ChEMBL document CHEMBL5154815, “A Series of Substituted Bis-Aminotriazines Are Activators of the Natriuretic Peptide Receptor C” (J Med Chem, 2022).
